This passage reports Ki, IC50 and Ratio results from ChEMBL document CHEMBL1128444 (J Med Chem, 1995).

Assay [1] addresses T1, Sodium-dependent dopamine transporter (Rattus norvegicus, UniProt P23977). Nature of the assay: Inhibition of [3H]DA uptake by rat striatal dopamine transporter. The gist of the method: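 Rat striatal crude synaptosomes were prepared from male Sprague–Dawley rats by 0.32 M sucrose homogenisation and centrifugation at 800g then 2000g. Each tube held 1.5 mg tissue, 0.5 nM [3H]dopamine and 10 μM pargyline in Krebs phosphate buffer, pH 7.4, with dextrose and ascorbate. Incubation was 3 min at 30 °C, followed by filtration and scintillation counting. Nonspecific uptake was defined with 1 μM mazindol. Three or four experiments were run in triplicate, and Ki was derived by Cheng–Prusoff.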

In assay [2] the target is T2, Sodium-dependent serotonin transporter (Rattus norvegicus, UniProt P31652). Nature of the assay: Inhibition of [3H]- 5-HT uptake in Serotonin transporter using serotonin uptake assay in rat midbrain tissue. It counts as tissue-based. In short, it runs like this: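 Rat midbrain synaptosomes were used at 1 mg/mL tissue with 5 nM final [3H]serotonin and 10 μM pargyline in Krebs phosphate buffer, pH 7.4. Incubation was 3 min at 30 °C, followed by filtration and scintillation counting. Nonspecific uptake was defined with 1 μM citalopram. Three or four experiments were run in triplicate, and Ki was derived by Cheng–Prusoff.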

For assay [3], the target named is T2, Sodium-dependent serotonin transporter. As to the kind of experiment: Binding affinity at the Serotonin transporter in rat midbrain by inhibition of 0.5 nM [3H]-paroxetine binding. It counts as tissue-based.
Assay [4] concerns the target T3, Norepinephrine transporter (Rattus norvegicus, UniProt Q9WTR4). As to the kind of experiment: Inhibition of [3H]NE uptake by rat frontal cortex Norepinephrine transporter. Type of assay: tissue-based. In short, it runs like this:
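Rat frontal cortex synaptosomes were used at 10 mg/mL tissue with 5 nM final [3H]norepinephrine and 10 μM pargyline in Krebs phosphate buffer, pH 7.4. Incubation was 3 min at 30 °C, followed by filtration and scintillation counting. Nonspecific uptake was defined with 1 μM desipramine. Three or four experiments were run in triplicate, and Ki was derived by Cheng–Prusoff.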

Assay [5] deals with T4, Monoamine transporters; serotonin & dopamine (Rattus norvegicus) (UniProt P31652+P23977). Nature of the assay: Ratio of IC50 value against Serotonin transporter to that of dopamine transporter. It counts as protein assay.
Assay [6] deals with Monoamine transporters; Norepininephrine & dopamine (Rattus norvegicus) (UniProt P23977+Q9WTR4). As to the kind of experiment: Ratio of IC50 value against NE to that of DA transporters. It counts as protein assay. The gist of the method:
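Competition binding against 0.5 nM [3H]WIN 35,428 (DA transporter) or 0.5 nM [3H]nisoxetine (NE transporter). The IC50 is the mean ± standard error of three or four experiments, each run in triplicate. Selectivity ratios are NE/DA or 5-HT/DA quotients of the IC50 values.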

Assay [7] deals with T3, Norepinephrine transporter. As to the kind of experiment: Binding affinity at the Norepinephrine transporter in rat frontal cortex by inhibition of 0.5 nM [3H]nisoxetine binding. Type of assay: tissue-based.
In assay [8] the target is T1, Sodium-dependent dopamine transporter. Nature of the assay: Binding affinity at the Dopamine transporter in rat striata by inhibition of 0.5 nM [3H]WIN-35428 binding.
Assay [9] deals with T4, Monoamine transporters; serotonin & dopamine (Rattus norvegicus). As to the kind of experiment: Ratio of IC50 value against 5-HT to that of DA transporters. Type of assay: protein assay.

T2 sequence (P31652 whole entry): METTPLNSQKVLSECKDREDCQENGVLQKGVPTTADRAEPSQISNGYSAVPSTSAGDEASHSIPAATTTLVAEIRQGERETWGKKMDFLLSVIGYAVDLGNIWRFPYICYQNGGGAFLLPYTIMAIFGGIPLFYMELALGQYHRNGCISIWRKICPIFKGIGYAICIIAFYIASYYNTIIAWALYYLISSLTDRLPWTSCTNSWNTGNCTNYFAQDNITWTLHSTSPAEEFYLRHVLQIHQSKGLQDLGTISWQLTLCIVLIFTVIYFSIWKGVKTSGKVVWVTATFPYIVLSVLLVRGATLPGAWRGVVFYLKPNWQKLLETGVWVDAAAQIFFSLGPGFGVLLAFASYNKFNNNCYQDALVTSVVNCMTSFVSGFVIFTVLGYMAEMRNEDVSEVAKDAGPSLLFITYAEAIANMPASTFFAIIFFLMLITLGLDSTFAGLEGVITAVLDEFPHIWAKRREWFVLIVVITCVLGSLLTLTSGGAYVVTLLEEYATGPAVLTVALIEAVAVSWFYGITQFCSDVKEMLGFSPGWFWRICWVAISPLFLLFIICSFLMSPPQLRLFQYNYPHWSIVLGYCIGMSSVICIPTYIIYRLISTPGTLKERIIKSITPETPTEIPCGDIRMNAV
T4 sequence (P23977 whole entry, looked up): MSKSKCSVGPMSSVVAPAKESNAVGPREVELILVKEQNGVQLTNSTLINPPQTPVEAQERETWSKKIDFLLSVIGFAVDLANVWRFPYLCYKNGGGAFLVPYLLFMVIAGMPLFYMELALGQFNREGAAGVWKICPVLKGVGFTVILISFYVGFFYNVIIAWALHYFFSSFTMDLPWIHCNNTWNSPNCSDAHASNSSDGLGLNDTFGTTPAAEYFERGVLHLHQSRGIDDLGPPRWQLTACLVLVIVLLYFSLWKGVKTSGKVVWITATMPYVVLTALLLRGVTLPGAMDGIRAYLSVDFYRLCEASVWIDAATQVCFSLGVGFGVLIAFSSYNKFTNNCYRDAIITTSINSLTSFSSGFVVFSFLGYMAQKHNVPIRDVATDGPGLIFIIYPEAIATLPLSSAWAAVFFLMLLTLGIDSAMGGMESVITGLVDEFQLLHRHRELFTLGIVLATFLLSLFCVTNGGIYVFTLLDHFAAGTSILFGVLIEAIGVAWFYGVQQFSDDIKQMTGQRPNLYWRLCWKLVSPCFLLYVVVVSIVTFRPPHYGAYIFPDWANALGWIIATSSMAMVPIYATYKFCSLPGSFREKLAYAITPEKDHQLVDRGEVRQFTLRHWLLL
T4 sequence (P31652 whole entry, looked up): as the sequence (P31652 whole entry) above
T1 sequence (P23977 whole entry): as the sequence (P23977 whole entry, looked up) above
T3 sequence (Q9WTR4 whole entry): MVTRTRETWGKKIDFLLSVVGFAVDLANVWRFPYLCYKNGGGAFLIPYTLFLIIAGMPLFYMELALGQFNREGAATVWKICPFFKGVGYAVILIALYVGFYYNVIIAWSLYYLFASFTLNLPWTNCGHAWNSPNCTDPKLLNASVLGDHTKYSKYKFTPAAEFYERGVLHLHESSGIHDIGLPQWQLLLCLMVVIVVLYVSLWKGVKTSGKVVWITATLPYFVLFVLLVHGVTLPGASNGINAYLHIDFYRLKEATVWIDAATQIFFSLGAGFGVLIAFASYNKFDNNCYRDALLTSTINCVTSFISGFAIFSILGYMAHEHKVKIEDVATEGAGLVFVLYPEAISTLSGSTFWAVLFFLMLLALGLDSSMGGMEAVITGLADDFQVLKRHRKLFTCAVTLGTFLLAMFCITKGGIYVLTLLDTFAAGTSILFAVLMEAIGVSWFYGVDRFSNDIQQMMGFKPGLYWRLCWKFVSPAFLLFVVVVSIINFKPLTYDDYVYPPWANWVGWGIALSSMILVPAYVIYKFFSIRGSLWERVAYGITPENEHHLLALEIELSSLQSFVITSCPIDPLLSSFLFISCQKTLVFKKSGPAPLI

On to `COC(=O)C1C(c2ccc(Cl)cc2)CC2CCC1N2C` (stereo not given), for which the Ki in assay [1] was 3.68 nM; in assay [2] it was 5 nM.
`COC(=O)[C@H]1[C@@H](c2ccc(F)cc2)C[C@H]2CC[C@H]1N2C` had an IC50 in [3] of 692 nM. Besides, the values for the inhibition constant Ki in [2] and in assay [4] were 101 nM and 38.6 nM, respectively.
With `CC(C)OC(=O)C1C(c2ccc(Cl)cc2)CC2CCC1N2C` (stereo not given), the Ki is 6.04 nM in assay [1], 129 nM in [2] and 250 nM in [4]. The Ratio came to 1000 in assay [5] and 556 in assay [6]. Moreover, the IC50 in assay [7] came out at 778 nM; in assay [8], 1.4 nM.
For the molecule `CN1C2CCC1C(C(=O)OC/C=C/c1ccccc1)C(OC(=O)c1ccccc1)C2` (stereo not given), the values for the 50% inhibitory concentration (IC50) in assay [3], in [7] and in [8] were 368 nM, 68900 nM and 371 nM, respectively. In addition, the Ratio in [6] was determined as 186; in assay [9] it was 1.
Consider `COC(=O)C1C(c2ccc(C)cc2)CC2CCC1N2C` (stereo not given), for which the inhibition constant (Ki) in assay [1] worked out at 7.02 nM; in assay [4] it was 8.42 nM. The IC50 turned out to be 60 nM in assay [7] and 1.71 nM in [8].
On to `CN1C2CCC1C(C(=O)Oc1ccccc1)C(c1ccc(Cl)cc1)C2` (stereo not given), for which the figures for the Ki in assay [1], in assay [2] and in assay [4] were 5.25 nM, 391 nM and 242 nM, respectively. Further, the Ratio in [5] is 1180; in assay [6] it was 1490.
As to `COC(=O)C1C(c2ccc(I)cc2)CC2CCC1N2C` (stereo not given), the Ki in assay [1] was determined as 1.96 nM; in assay [2], 1.74 nM; in assay [4], 7.51 nM. The Ratio in assay [5] is 3.3; in [6], 29. Further, the IC50 in [7] came out at 36 nM; in [8], 1.26 nM.
For the molecule `Cc1ccc(C2CC3CCC(C2C(=O)Oc2ccccc2)N3C)cc1` (stereo not given), the Ki in [1] amounted to 9.13 nM; in assay [2], 1540 nM; in assay [4], 278 nM. For the same molecule, the Ratio came to 7410 in assay [5] and 1790 in [6]. For the same molecule, the IC50 in assay [7] worked out at 5830 nM; in assay [8] it was 3.26 nM.
On to `CN1C2CCC1C(C(N)=O)C(OC(=O)c1ccccc1)C2` (stereo not given), for which the IC50 amounted to 13700 nM in assay [3], 3980 nM in [7] and 753 nM in assay [8]. The results for the Ratio in [6] and in [9] were 5.3 and 18, respectively.
For the molecule `CN1C2CCC1C(C(=O)OC1CC1)C(c1ccc(I)cc1)C2` (stereo not given), the Ratio stood at 167 in assay [6] and 25 in [9]. In addition, the half-maximal inhibitory concentration (IC50) in [7] stood at 102 nM; in assay [8], 0.61 nM.
As to `Cc1ccc(C2CC3CCC(C2C(=O)OC(C)C)N3C)cc1` (stereo not given), the inhibitory constant (Ki) in assay [1] worked out at 15.3 nM; in assay [4] it was 73.4 nM. In addition, the Ratio was determined as 59.9 in assay [5], 299 in [6] and 944 in assay [9]. Moreover, the IC50 in assay [7] turned out to be 1930 nM; in [8], 6.45 nM.
`CC(C)OC(=O)C1C(c2ccccc2)CC2CCC1N2C` (stereo not given): the IC50 in [3] was determined as 23100 nM; in [7], 32000 nM; in assay [8], 85.1 nM. Also, the Ratio in assay [5] was determined as 272; in assay [6], 377.
For `COC(=O)[C@@H]1C2CC[C@H](C[C@@H]1c1ccccc1)N2C`, the inhibition constant (Ki) in [1] amounted to 49.8 nM; in [4], 37.2 nM.
As to `CN1C2CCC1C(C(=O)N1CCCO1)C(c1ccc(Cl)cc1)C2` (stereo not given), the IC50 was determined as 2470 nM in assay [3], 1080 nM in assay [7] and 1.47 nM in assay [8]. For the same molecule, the Ratio in assay [5] came to 1680; in assay [6], 736.
In the same order, the values of `Cc1ccc(C2CC3CCC(C2C(=O)OC2CCCC2)N3C)cc1` (stereo not given) are 485 nM, 2630 nM, 17.8 nM, 27 and 148.
In the same order, the values of `CN1C2CCC1C(C(=O)N1CCCO1)C(c1ccc(I)cc1)C2` (stereo not given) are 130 nM, 357 nM, 0.75 nM, 173 and 476.
For `Cc1ccc(C2CC3CCC(C2C(N)=O)N3C)cc1` (stereo not given), the IC50 in [3] stood at 6370 nM; in assay [7] it was 4400 nM; in assay [8] it was 41.8 nM. In addition, the Ratio in [6] is 105; in assay [9], 152.
Take `CN1C2CCC1C(C(=O)Oc1ccccc1)C(OC(=O)c1ccccc1)C2` (stereo not given): the 50% inhibitory concentration (IC50) was 33700 nM in assay [3], 31000 nM in assay [7] and 112 nM in assay [8]. Also, the Ratio in assay [5] turned out to be 301; in assay [6], 277.
In the same order, the values of `CN1[C@H]2CC[C@@H]1[C@@H](C(=O)N1CCCC1)[C@@H](c1ccc(I)cc1)C2` are 1730 nM, 991 nM, 0.37 nM, 4670 and 2680.
Turning to `CN1C2CCC1C(C(N)=O)C(c1ccc(Cl)cc1)C2` (stereo not given), the IC50 was 1620 nM in assay [3], 4270 nM in assay [7] and 11.5 nM in [8]. The Ratio in [6] was 371; in [9] it was 141.
Turning to `Cc1ccc(C2CC3CCC(C2C(=O)Oc2ccc(Cl)cc2)N3C)cc1` (stereo not given), the IC50 in [3] is 42800 nM; in assay [7] it was 9520 nM; in assay [8], 117 nM. The Ratio amounted to 366 in assay [5] and 81 in assay [6].
In the same order, the values of `COc1ccc(OC(=O)C2C(c3ccc(Cl)cc3)CC3CCC2N3C)cc1` (stereo not given) are 19700 nM, 1520 nM, 71 nM, 277 and 21.
For `Cc1ccc(C2CC3CCC(C2C(=O)OC2CCC2)N3C)cc1` (stereo not given), in that order: 2020 nM, 4740 nM, 3.74 nM, 540 and 1270.
`CONC(=O)C1C(c2ccc(Cl)cc2)CC2CCC1N2C` (stereo not given): the IC50 was 43700 nM in [3], 9910 nM in assay [7] and 10.7 nM in assay [8]. For the same molecule, the Ratio in [5] came out at 4080; in assay [6] it was 826.
Consider `CCN(CC)C(=O)C1C(c2ccc(C)cc2)CC2CCC1N2C` (stereo not given), for which the results for the IC50 in [3], in assay [7] and in [8] were 33900 nM, 6220 nM and 24.7 nM, respectively. In addition, the Ratio was determined as 1370 in assay [5] and 252 in [6].
In the same order, the values of `COC(=O)C1C(c2ccc(N)c(I)c2)CC2CCC1N2C` (stereo not given) are 120 nM, 1330 nM, 1.35 nM, 89 and 984.
For `CON(C)C(=O)C1C(c2ccc(C)cc2)CC2CCC1N2C` (stereo not given), in that order: 3400 nM, 442 nM, 2.55 nM, 1330 and 173.
Take `CN1C2CCC1C(C(=O)Oc1ccccc1)C(c1ccc(I)cc1)C2` (stereo not given): the IC50 is 184 nM in assay [3], 3790 nM in assay [7] and 1.5 nM in assay [8]. Moreover, the values for the Ki in [1], in assay [2] and in assay [4] were 6.85 nM, 51.6 nM and 32.7 nM, respectively. Moreover, the Ratio was found to be 123 in assay [5] and 2580 in assay [6].
Turning to `Cc1ccc(C2CC3CCC(C2C(=O)N2CCOCC2)N3C)cc1` (stereo not given), the IC50 in assay [3] is greater than 100000 nM; in assay [7] it was 23600 nM; in assay [8] it was 11.7 nM. The Ratio in assay [5] is greater than 8550; in [6], 2020.
For `CN1C2CCC1C(C(=O)N1CCCCC1)C(c1ccc(Cl)cc1)C2` (stereo not given), in that order: 3470 nM, 1750 nM, 6.95 nM, 499 and 252.
For `CN1C2CCC1C(C(=O)Oc1ccccc1)C(c1ccccc1)C2` (stereo not given), in that order: 106000 nM, 19300 nM, 76.7 nM, 1380 and 251.
On to `CN1C2CCC1C(C(=O)NCO)C(c1ccc(Cl)cc1)C2` (stereo not given), for which the Ratio was 47 in assay [6] and 48 in assay [9]. Besides, the IC50 in assay [7] amounted to 144 nM; in [8], 2.05 nM.
As to `CNC(=O)C1C(OC(=O)c2ccccc2)CC2CCC1N2C` (stereo not given), the IC50 in assay [3] is 44800 nM; in [7], 4210 nM; in [8] it was 2420 nM. In addition, the Ratio in assay [6] is 1.7; in assay [9], 18.
Take `CON(C)C(=O)C1C(c2ccc(I)cc2)CC2CCC1N2C` (stereo not given): the values for the IC50 in [3], in assay [7] and in assay [8] were 73.9 nM, 103 nM and 1.08 nM, respectively. Moreover, the Ratio in assay [5] was 68; in [6] it was 95.

As usually defined, the Ki is a measure of affinity in units of concentration, obtained from inhibition or displacement. For orientation: IC50 means the concentration that inhibits the measured activity by half. Low values mean greater potency, high ones weaker potency.
